# Data: ChEMBL document CHEMBL1124171, “Ergolines as selective 5-HT1 agonists” (J Med Chem, 1988)
# How the values were obtained:
# [1] = target: Serotonin 2 (5-HT2) receptor (Rattus norvegicus, UniProt P30994+P08909+P14842); assay: Binding affinity at 5-hydroxytryptamine 2 receptor from rat frontal cortex homogenates by [3H]-spiperone displacement.; type: tissue-based
# [2] = target: T1, Serotonin 1 (5-HT1) receptor (Rattus norvegicus, UniProt P28564+P30940+P19327+P28565); assay: Tested for its binding affinity towards 5-hydroxytryptamine 1 receptor in rat cortical membrane homogenates using radioligand ([3H]5-HT) binding assay.; type: cell membranes
# Procedure, shortened: (§1)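 Frontal cortex from male Wistar rats (140–160 g), homogenate pellet in 0.05 M Tris with 10 μM pargyline and 4 mM Ca²⁺, 250–350 μg protein/sample. 5-HT1: 2 nM [³H]-5-HT, nonspecific with 10 μM 5-HT. […] Eleven concentrations, 0.1–10 000 nM, in duplicate. IC50 from curve fitting of specific binding.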
# [3] = (§2) Ratio of affinity towards 5-HT1 to 5-HT2 receptor; procedure, shortened: as §1
# [4] = target: T1, Serotonin 1 (5-HT1) receptor; assay: Binding affinity towards 5-hydroxytryptamine 1 receptor using [3H]5-HT as a radioligand from rat frontal cortex homogenates; type: tissue-based
# Rattus norvegicus [5] = assay: Minimum effective dose required to suppressing (MED) 5HIAA concentration in rat when administered sc; type: functional; details: read-out: MED
# Procedure, shortened: (§3)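 Male Wistar rats (~150 g). Compound in dilute HCl given sc at graded doses 1 h before decapitation. Whole-brain 5-HIAA measured by LC with electrochemical detection; serum corticosterone measured spectrofluorometrically. Minimum effective dose is the lowest dose giving a significant difference from control (P < 0.05).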
# Rattus norvegicus [6] = assay: Minimum effective dose required to increase (MED) corticosterone in rat serum, sc; type: functional; details: read-out: MED; procedure, shortened: as §3
# Rattus norvegicus [7] = organism: Rattus norvegicus; assay: Effect of […] on the elevation of serum corticosterone at a dose 100 ug/mL No pretreatment; type: functional, organism-based
# Procedure, shortened: (§4)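 Rats got p-chlorophenylalanine (300 mg/kg, ip) or no pretreatment. 24 h later, drug (0.3 mg/kg, sc, dilute HCl) or p-chloroamphetamine HCl (2.5 mg/kg, ip) was given, and rats were killed 1 h after. Serum corticosterone was measured spectrofluorometrically. Results are mean ± SE, five male Wistar rats/group.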
# Rattus norvegicus [8] = organism: Rattus norvegicus; assay: Effect of fluoxetine on the elevation of serum corticosterone at a dose 100 ug/mL, No pretreatment; type: functional, organism-based
# Procedure, shortened: as §4, with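 “fluoxetine HCl (10” for “p-chlorophenylalanine (300”, “16” for “24”, “with decapitation” for “and rats were killed”, “rats/group, P < 0.05.” for “rats/group.”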
# Rattus norvegicus [9] = organism: Rattus norvegicus; assay: Effect of fluoxetine on the elevation of serum corticosterone at a dose 100 ug/mL, Fluoxetine pretreament; type: functional, organism-based
# Procedure, shortened: as §4, with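 “fluoxetine HCl (10” for “p-chlorophenylalanine (300”, “16” for “24”, “with decapitation” for “and rats were killed”, “rats/group, P < 0.05.” for “rats/group.”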
# Rattus norvegicus [10] = organism: Rattus norvegicus; assay: Effect of […] on the elevation of serum corticosterone at a dose 100 ug/mL PCPA pretreament; type: functional, organism-based; procedure, shortened: as §4
# [11] = as §2; type: functional; procedure, shortened: as §1
# [12] = target: T1, Serotonin 1 (5-HT1) receptor; assay: Binding affinity towards 5-hydroxytryptamine 1 receptor in rat frontal cortex homogenates using [3H]5-HT as a radioligand; type: tissue-based
# Procedure, shortened: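 Frontal cortex from male Wistar rats (140–160 g), pellet in 0.05 M Tris with 10 μM pargyline and 4 mM Ca²⁺, 250–350 μg protein/sample. 2 nM [³H]-5-HT; nonspecific binding with 10 μM 5-HT; specific binding = total minus nonspecific. Eleven test concentrations, 0.1–10 000 nM, in duplicate.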
# Rattus norvegicus [13] = assay: Effect on 3,4-dihydroxyphenylacetic acid concentration in rat striatum, after 1 mg/kg sc administration; type: functional; details: route subcutaneous
# Procedure, shortened: (§5)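 Male Wistar rats (~150 g) were given drug or apomorphine HCl sc and decapitated 1 h later. Striatal DOPAC and HVA were quantified by LC with electrochemical detection. Results are mean ± SE, five rats/group, P < 0.05.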
# Rattus norvegicus [14] = assay: Effect on homovanillic acid concentration in rat striatum, after 3 mg/kg sc administration; type: functional; details: route subcutaneous; procedure, shortened: as §5
# Rattus norvegicus [15] = assay: Effect on homovanillic acid concentration in rat striatum, after 10 mg/kg sc administration; type: functional; details: route subcutaneous; procedure, shortened: as §5
# Rattus norvegicus [16] = assay: Effect on 3,4-dihydroxyphenylacetic acid concentration in rat striatum, after 3 mg/kg sc administration; type: functional; details: route subcutaneous; procedure, shortened: as §5
# Rattus norvegicus [17] = assay: Effect on 3,4-dihydroxyphenylacetic acid concentration in rat striatum, after 10 mg/kg sc administration; type: functional; details: route subcutaneous; procedure, shortened: as §5
# Rattus norvegicus [18] = assay: Effect on homovanillic acid concentration in rat striatum, after 1 mg/kg sc administration; type: functional; details: route subcutaneous; procedure, shortened: as §5
Compound,IC50 [1] [nM],IC50 [2] [nM],Selectivity ratio [3],further results
C[C@H]1C=C2c3cccc4[nH]cc(c34)C[C@H]2N(C)C1,130,80,1,–
CSC[C@@H]1C=C2c3cccc4c3[C@@H](CN4)C[C@H]2N(C)C1,1330,–,66,IC50 [4]: 20 nM; minimal effective dose (Rattus norvegicus [5]): 0.1 mg/kg; minimal effective dose (Rattus norvegicus [6]): 1 mg/kg
CN1C[C@H](CO)C=C2c3cccc4c3[C@@H](CN4)C[C@H]21,2650,–,102,IC50 [4]: 26 nM; minimal effective dose (Rattus norvegicus [5]): 1 mg/kg; minimal effective dose (Rattus norvegicus [6]): 0.1 mg/kg
C=C1C=C2c3cccc4c3[C@@H](CN4)C[C@H]2N(C)C1,3820,–,48,IC50 [4]: 80 nM
CC(N)Cc1ccc(Cl)cc1 (configuration not stated),–,–,–,Serum corticosterone (Rattus norvegicus [7]): 51.1 µg/mL; Serum corticosterone (Rattus norvegicus [8]): 69.4 µg/mL; Serum corticosterone (Rattus norvegicus [9]): 29.5 µg/mL; Serum corticosterone (Rattus norvegicus [10]): 14.9 µg/mL
CN1C[C@H](CO)C[C@@H]2c3cccc4[nH]cc(c34)C[C@H]21,450,–,4,IC50 [4]: 120 nM
CCCN1C[C@H](C)C=C2c3cccc4c3[C@@H](CN4)C[C@H]21,> 1000,240,> 5,–
CN1C[C@H](CO)C=C2c3cccc4[nH]cc(c34)C[C@H]21,160,15,11,–
CN1C[C@H](CSc2ccccc2)C=C2c3cccc4c3[C@@H](CN4)C[C@H]21,210,8,26,–
CN1C[C@H](CC#N)C=C2c3cccc4c3[C@@H](CN4)C[C@H]21,2120,20,106,minimal effective dose (Rattus norvegicus [5]): 0.1 mg/kg; minimal effective dose (Rattus norvegicus [6]): 0.1 mg/kg
C[C@H]1C=C2c3cccc4c3[C@@H](CN4)C[C@H]2N(C)C1,> 1000,–,–,IC50 [4]: 20 nM; Selectivity ratio [11]: > 50; minimal effective dose (Rattus norvegicus [5]): 0.001 mg/kg; minimal effective dose (Rattus norvegicus [6]): 0.003 mg/kg
CC1=C[C@@H]2c3cccc4[nH]cc(c34)C[C@H]2N(C)C1 [AGROCLAVINE],270,140,2,–
CC1=C[C@@H]2c3cccc4c3[C@@H](CN4)C[C@H]2N(C)C1,1850,–,14,IC50 [12]: 130 nM
C[C@@H]1C=C2c3cccc4[nH]cc(c34)C[C@H]2N(C)C1,110,5,22,–
C=C1C=C2c3cccc4[nH]cc(c34)C[C@H]2N(C)C1,140,20,7,–
COC(=O)[C@@H]1C=C2c3cccc4c3[C@@H](CN4)C[C@H]2N(C)C1,1620,40,40,–
C[C@@H]1C[C@@H]2c3cccc4c3[C@@H](CN4)C[C@H]2N(C)C1,4220,–,11,IC50 [12]: 390 nM
C[C@@H]1C=C2c3cccc4c3[C@H](C[C@H]2N(C)C1)CN4C,1250,160,8,–
CN1C[C@H](CSc2ccccn2)C=C2c3cccc4c3[C@@H](CN4)C[C@H]21,110,3,28,–
CN1CCc2cccc3c2[C@H]1Cc1ccc(O)c(O)c1-3 [APOMORPHINE],–,–,–,DOPAC (Rattus norvegicus [13]): 2.97; HVA (Rattus norvegicus [14]): 1.14; HVA (Rattus norvegicus [15]): 0.91; DOPAC (Rattus norvegicus [16]): 2.33; DOPAC (Rattus norvegicus [17]): 1.73; HVA (Rattus norvegicus [18]): 1.59
